Test results reported in paper PMC7468331 (Acta Pharmacologica Sinica, 2019).

System: HFD-induced obese mice
Test: HFD-induced obese mice
Assay type: in vivo, C57BL/6J male mice
Conditions: HFD-fed mice
How it was run: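 Male C57BL/6J mice, 5 weeks old, SPF, 12 h light/dark cycle, were fed high-fat diet. After 10 weeks they were randomised to daily gavage with vehicle, test compound (25 or 50 mg/kg) or reference ACC inhibitor (50 mg/kg) to week 22, with food intake and weight recorded weekly. Liver read-outs: H&E, Oil red O, sirius red, F4/80 immunofluorescence, α-SMA IHC, qPCR (ΔΔCt, 18S) and Western blot (β-actin).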

In the case of `Cc1nc2ccc(C(=O)N3CCC4(CC3)CC(=O)c3c(cnn3C(C)C)C4)cc2[nH]1` [PF-05175157], the “activation of macrophages (liver F4/80)” value (50 mg/kg ig daily) is reported as “failed to prevent” and the “Col1a1 gene expression and collagen accumulation in the liver” value (ig daily, sirius red staining) is reported as “not observed”.
